{
  "source": "paper PMC8286830",
  "about": "(Biochemical Journal, 2021)",
  "key": {"Δ21TgCEN1 [1]": {"molecular_target": "T1, Δ21TgCEN1 (Toxoplasma gondii, UniProt A0A125YHX7)", "T1 sequence (A0A125YHX7 22-169)": "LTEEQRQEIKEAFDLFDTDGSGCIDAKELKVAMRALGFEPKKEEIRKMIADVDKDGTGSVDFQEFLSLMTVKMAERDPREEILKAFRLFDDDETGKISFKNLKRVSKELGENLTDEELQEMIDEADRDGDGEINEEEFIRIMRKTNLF", "assay": "DLS particle size / count rate of Δ21TgCEN1", "assay_type": "physicochemical", "details": "50 µM N21, 1 mM CaCl2", "summary_of_the_method": "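Recombinant tag-free Δ21TgCEN1 from E. coli Rosetta (Ni affinity, TEV cleavage). For DLS, 10 µM protein in 20 mM Tris–HCl, 20 mM KCl pH 7.5 with 1 mM CaCl2 at 37°C was spun at 21 000 g for ≥30 min, then measured before and after adding 50 µM N21 peptide. Diameter was reported as number distribution. In parallel, A340 turbidity of 20 µM protein was followed over time.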"}, "[2]": {"assay": "Turbidimetry at 340 nm, N21 peptide alone", "assay_type": "physicochemical", "details": "1 mM CaCl2, 20 mM Tris–HCl, 20 mM KCl pH 7.5, 37°C, turbidity at 340 nm", "summary_of_the_method": "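Synthetic N21 peptide (>90% HPLC purity, mass confirmed by ESI-MS) alone with 1 mM CaCl2 in 20 mM Tris–HCl, 20 mM KCl pH 7.5 at 37°C. Absorbance at 340 nm recorded over time in 1 cm quartz cuvettes.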"}, "Δ21TgCEN1 [3]": {"molecular_target": "T1, Δ21TgCEN1", "assay": "Turbidimetry at 340 nm, Δ21TgCEN1", "assay_type": "physicochemical", "details": "20 µM Δ21TgCEN1 + 50 µM N21, 1 mM CaCl2, 20 mM KCl pH 7.5, 37°C", "summary_of_the_method": "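Construct lacking residues 1–21 (E. coli Rosetta) at 20 µM in 20 mM Tris–HCl, 20 mM KCl pH 7.5, 1 mM CaCl2, 37°C. A340 followed over time, before and after adding 50 µM synthetic N-terminal peptide (residues 1–21). Peptide alone with CaCl2 run as a control trace.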"}, "TgCEN1 [4]": {"test_system": "TgCEN1", "assay": "Turbidimetry at 340 nm, TgCEN1 self-assembly", "assay_type": "physicochemical, Toxoplasma gondii", "details": "increasing ANS concentrations, 1 mM CaCl2, 20 mM KCl, pH 7.5, 37°C", "summary_of_the_method": "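Full-length protein (E. coli Rosetta) at 20 µM in 20 mM Tris–HCl, 20 mM KCl pH 7.5, 37°C, A340 recorded versus time. Run with 1 mM CaCl2, with 1 mM EGTA, or with EGTA added to Ca2+-saturated protein. Ca2+ series 5–2000 µM, read at 25 min versus metal/protein ratio. Also varied: temperature 4–45°C, protein 5–50 µM, KCl 0–150 mM, and 600 µM ANS.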"}, "C-TgCEN1 [5]": {"molecular_target": "T2, C-TgCEN1 (Toxoplasma gondii, UniProt A0A125YHX7)", "assay": "DLS particle size of C-TgCEN1", "assay_type": "physicochemical", "summary_of_the_method": "(§1)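 Domains produced in E. coli Rosetta: N-domain residues 1–94 and C-domain 95–169. […] 10 µM protein in 20 mM Tris–HCl pH 7.5, 1 mM CaCl2, at selected KCl concentrations or with 600 µM ANS. Samples centrifuged at 21 000 g for ≥30 min; filtered buffers. Hydrodynamic diameter reported as number distribution (633 nm laser, 173°).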"}, "TgCEN1 [6]": {"test_system": "TgCEN1", "assay": "DLS particle size of TgCEN1", "assay_type": "physicochemical, Toxoplasma gondii", "details": "600 µM ANS, 1 mM CaCl2, 20 mM Tris–HCl, 20 mM KCl pH 7.5, 37°C"}, "N-TgCEN1": {"test_system": "N-TgCEN1", "assay": "DLS particle size of N-TgCEN1", "assay_type": "physicochemical, Toxoplasma gondii", "details": "600 µM ANS, 10 µM N-TgCEN1, 1 mM CaCl2", "summary_of_the_method": "as §1"}, "C-TgCEN1 [7]": {"molecular_target": "T2, C-TgCEN1", "assay": "Turbidimetry at 340 nm, C-TgCEN1", "assay_type": "physicochemical", "details": "20 µM, 1 mM CaCl2, 20 mM KCl pH 7.5, 37°C", "summary_of_the_method": "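Recombinant N-domain (1–94) or C-domain (95–169), Ni-affinity purified. A340 followed over time in a 1 cm cuvette. Standard conditions: 20 µM protein, 20 mM Tris–HCl, 20 mM KCl pH 7.5, 1 mM CaCl2, 37°C. Conditions also varied: CaCl2 0–2 mM, temperature 4–45°C, protein 5–50 µM, KCl 0–150 mM, or 600 µM ANS added.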"}, "[8]": {"assay": "Far-UV CD of the substance alone", "assay_type": "physicochemical", "details": "20 µM, aqueous solution, 50 mM Tris–HCl, 150 mM KCl pH 7.5, 25°C", "summary_of_the_method": "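Synthetic peptide (>90% HPLC purity, mass confirmed by ESI-MS), quantified by ε280 = 5500 M−1 cm−1, at 20 µM. Buffer: 50 mM Tris–HCl, 150 mM KCl pH 7.5, 0.5 mM DTT with 5 mM CaCl2 or EGTA. Spectra 200–250 nm, 0.1 cm cell, 25°C, average of five accumulations, buffer spectrum subtracted.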"}, "EoCEN": {"test_system": "EoCEN", "details": "addition of XPC peptide; cited from earlier work"}, "[9]": {"details": "600 µM ANS, 10 µM C-TgCEN1, 1 mM CaCl2"}},
  "note": "“Also recorded” adds a separate entry of the source.",
  "data": [
    {"compound": "1-MHSRKGASSLPRGRGAGKKTE-21 [N21]", "values": [
      {"measurement": "DLS count rate of Δ21TgCEN1 with N21", "setting": "Δ21TgCEN1 [1]", "value": "increase"},
      {"measurement": "Ca^2+-induced aggregation of peptide alone", "setting": "[2]", "value": "did not aggregate upon addition of Ca^2+ in solution"},
      {"measurement": "Δ21TgCEN1 light scattering at 340 nm with N21", "setting": "Δ21TgCEN1 [3]", "value": "an increase in the light scattering at 340 nm"}
    ]},
    {"compound": "O=S(=O)(O)c1cccc2cccc(Nc3ccccc3)c12", "note": "[ANS, 1-anilino-8-naphthalenesulphonic acid, reference compound]", "values": [
      {"measurement": "TgCEN1 final turbidity at 340 nm with ANS", "setting": "TgCEN1 [4]", "value": "decreased at increasing ANS concentrations; also recorded: only partially quenched the aggregation process"},
      {"measurement": "diameter of new species of C-TgCEN1 with ANS (larger)", "setting": "C-TgCEN1 [5]; [9]", "value": "35 ± 1", "unit": "nm"},
      {"measurement": "diameter of new species of C-TgCEN1 with ANS (smaller)", "setting": "C-TgCEN1 [5]; [9]", "value": "7.96 ± 0.01", "unit": "nm"},
      {"measurement": "hydrodynamic diameter of TgCEN1 particles with ANS", "setting": "TgCEN1 [6]", "value": "~238", "unit": "nm"},
      {"measurement": "effect of ANS on association of N-TgCEN1", "setting": "N-TgCEN1", "value": "no effect"}
    ]},
    {"compound": "C-TgCEN1: C-terminal domain of TgCEN1, 95–169 aa", "values": [
      {"measurement": "turbidity at 340 nm", "setting": "C-TgCEN1 [7]", "value": "no turbidity changes at 340 nm"},
      {"measurement": "particle diameter", "setting": "C-TgCEN1 [5]; 10 µM, 1 mM CaCl2, 20 mM Tris–HCl, 20 mM KCl pH 7.5", "value": "311 ± 1", "unit": "nm"},
      {"measurement": "DLS profile vs salt", "setting": "C-TgCEN1 [5]; 10 µM, selected KCl concentrations, 1 mM CaCl2", "value": "only small changes in the DLS profiles"},
      {"measurement": "far-UV CD conformation alone", "setting": "[8]", "value": "well-folded"}
    ]},
    {"compound": "XPC peptide: XPC peptide added to centrin from Euplotes octocarinatus (EoCEN), cited ref 43 (NWKLLAKGLLIRERLKR)", "values": [
      {"measurement": "effect on protein aggregates", "setting": "EoCEN", "value": "dissociation of protein aggregates"}
    ]}
  ]
}
